Substrate: N[C@@H](Cc1c[nH]c2ccccc12)C(=O)O
Experiment: Activity of human recombinant TDO expressed in Escherichia coli BL21 using L-tryptophan as substrate by measuring conversion of N-formylkynurenine into kynurenine per mg of protein after 30 mins by Michaelis-Menten steady state analysis
Summary of the method: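 Crude extract of E. coli overexpressing recombinant human TDO (~3 μg total protein) was added to prewarmed mix: 50 mM phosphate pH 7.5, 20 mM ascorbate, 10 μM methylene blue, 500 IU/mL catalase and varied L-Trp. Run at 37 °C, stopped with TCA at 2 and 4 min, then 65 °C for 30 min. Kynurenine was read at 480 nm with Ehrlich's reagent against a kynurenine standard curve; rate taken from 2–4 min.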

B1: Tryptophan 2,3-dioxygenase (Homo sapiens), P48775 (protein)
chain: MSGCPFLGNNFGYTFKKLPVEGSEEDKSQTGVNRASKGGLIYGNYLHLEKVLNAQELQSETKGNKIHDEHLFIITHQAYELWFKQILWELDSVREIFQNGHVRDERNMLKVVSRMHRVSVILKLLVQQFSILETMTALDFNDFREYLSPASGFQSLQFRLLENKIGVLQNMRVPYNRRHYRDNFKGEENELLLKSEQEKTLLELVEAWLERTPGLEPHGFNFWGKLEKNITRGLEEEFIRIQAKEESEEKEEQVAEFQKQKEVLLSLFDEKRHEHLLSKGERRLSYRALQGALMIYFYREEPRFQVPFQLLTSLMDIDSLMTKWRYNHVCMVHRMLGSKAGTGGSSGYHYLRSTVSDRYKVFVDLFNLSTYLIPRHWIPKMNPTIHKFLYTAEYCDSSYFSSDESD
Km: 167 µM
Vmax: 97 µM/s

Source: ChEMBL document CHEMBL1811872, “Tryptophan 2,3-dioxygenase (TDO) inhibitors. 3-(2-(pyridyl)ethenyl)indoles as potential anticancer immunomodulators” (J Med Chem, 2011)
